Results as given in ChEMBL document CHEMBL5543124, “Lead Compound Development of SRC-3 Inhibitors with Improved Pharmacokinetic Properties and Anticancer Efficacy” (J Med Chem, 2024).
Active and inactive are the calls of the source. The rule behind the calls is not given here.

Columns and labels:
[1] = AUC (0 to t) in CD-1 mouse at 1 mg/kg,iv administration measured upto 48 hrs by LC-MS/MS analysis; format: ADME, organism-based; settings: in vivo
How it was run: (§1)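 Single intravenous bolus in ICR male mice (n = 3, 6 weeks); dosing solution 0.5 mg/mL in 20% DMSO, 16% PEG, 4% dextrose in PBS. Tail-vein blood (10 μL) taken at 2, 5, 15, 30 min and 1, 2, 4, 8, 24, 48 h. Plasma quantified by LC-MS/MS against a 0.5–1000 ng/mL calibration; parameters from non-compartmental analysis.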

[2] = Cytotoxicity against human MPANC96 cells assessed as inhibition of cell growth incubated for 72 hrs by MTT assay; format: functional, cell-based; settings: MPANC96, 72 h
How it was run: (§2)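 Cells seeded and grown to 70–80% confluence, then exposed for 72 h to a titration series (0.2–1000 nM). Viability read by MTT relative to untreated cells, with 6 replicates per concentration. IC50 fitted with a Hill-slope model.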

PANC-1 [3] = assay: Cytotoxicity against […] SRC-3.2 knockdown human PANC-1 cells assessed as inhibition of cell growth incubated for 72 hrs by MTT assay; format: functional, cell-based; settings: PANC-1, 72 h
How it was run: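 PANC-1 cells with stable lentiviral shRNA knockdown of SRC-3 or control shRNA; SRC-3 levels checked by western blot. Cells treated with a dose series for 72 h and viability read by MTT.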

[4] = target: T1, Voltage-gated inwardly rectifying potassium channel KCNH2 (Homo sapiens, UniProt Q12809); assay: Inhibition of hERG; format: toxicity
[5] = Half life in CD-1 mouse at 1 mg/kg,iv administration measured upto 48 hrs by LC-MS/MS analysis; format: ADME, organism-based; settings: in vivo; how it was run: as §1
[6] = Tmax in CD-1 mouse at 10 mg/kg,po administration measured upto 48 hrs by LC-MS/MS analysis; format: ADME, organism-based; settings: in vivo
How it was run: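 Male ICR mice (n=3) dosed by oral gavage at 10 mg/kg from a 1 mg/mL solution in 20% DMSO/16% PEG/4% dextrose in PBS. Tail-vein blood (10 μL) drawn at 15 and 30 min and at 1, 2, 4, 8, 24 and 48 h. Plasma quantified by LC-MS/MS against calibration standards. Parameters from non-compartmental extravascular model.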

Prostate cancer organoid = assay: Antitumor activity against patient derived Prostate cancer PDX organoid assessed as reduction in organoid growth measured after 2 weeks; format: functional, tissue-based; settings: Homo sapiens
How it was run: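 Single cells from prostate cancer PDX tumors (collagenase I/III digest); 20000 cells embedded in collagen gel and cultured overnight, then treated or vehicle for 14 days with at least 5 wells per dose. Organoids imaged and counted on day 14; groups compared by Student t test.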

[7] = target: T1, Voltage-gated inwardly rectifying potassium channel KCNH2; assay: Inhibition of hERG transfected in HEK293 cells at 10 uM by patch clamp assay; format: toxicity, cell-based; settings: hek293, 10 µM
Panc-1-Luc = assay: Antitumor activity against human Panc-1-Luc cells orthotopically xenografted in SCID mouse assessed as reduction in tumor growth at 10 mg/kg,ip administration once daily for 63 days; format: functional, organism-based; settings: time 63.0 day
How it was run: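 Panc-1-Luc cells (0.5×10^6) implanted orthotopically in pancreas of male SCID mice (8 weeks). Mice randomized by luciferase imaging (n = 5/group); from day 8 given 10 mg/kg or vehicle daily. Tumor measured weekly by luciferase imaging and calipers (length × width²/2), body weight weekly; tumors harvested at day 63.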

[8] = Antitumor activity against human Panc-1-Luc cells orthotopically xenografted in SCID mouse assessed as reduction in tumor weight at 10 mg/kg,ip administration once daily for 63 days by weighing harvested tumors; settings: time 63 day
MDA-MB-468 = assay: Cytotoxicity against human MDA-MB-468 cells assessed as change in gene expression observed after 12 hrs by RNA-seq assay
PANC-1 [9] = assay: Cytotoxicity against human PANC-1 cells assessed as inhibition of cell growth incubated for 72 hrs by MTT assay; format: functional, cell-based; settings: PANC-1, 72 h; how it was run: as §2
Endothelin-1 receptor = target: T2, Endothelin-1 receptor (Homo sapiens, UniProt P25101); assay: Agonist activity at EDNRA (unknown origin) by calcium flux assay; format: toxicity
T2 sequence (P25101 whole entry): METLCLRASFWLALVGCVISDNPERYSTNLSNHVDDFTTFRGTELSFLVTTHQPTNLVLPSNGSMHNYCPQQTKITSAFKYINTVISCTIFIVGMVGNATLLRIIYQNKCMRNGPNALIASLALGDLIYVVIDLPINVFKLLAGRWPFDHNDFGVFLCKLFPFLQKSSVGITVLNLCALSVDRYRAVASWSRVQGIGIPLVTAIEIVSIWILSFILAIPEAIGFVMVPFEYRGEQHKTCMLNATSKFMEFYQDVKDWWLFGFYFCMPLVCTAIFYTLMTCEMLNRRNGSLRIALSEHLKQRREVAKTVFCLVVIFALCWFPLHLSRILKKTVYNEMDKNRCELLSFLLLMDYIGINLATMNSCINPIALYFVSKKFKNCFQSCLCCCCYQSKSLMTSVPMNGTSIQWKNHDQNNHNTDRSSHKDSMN
How it was run: (§3)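 Tested in a commercial off-target safety screening panel of 78 targets. Values reported as RC50, taken as IC50 except for agonist mode, where RC50 is EC50.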

[10] = target: Prostaglandin G/H synthase 1 (Homo sapiens, UniProt P23219); assay: Inhibition of COX1 (unknown origin); format: toxicity; how it was run: as §3
[11] = Cytotoxicity against CD-1 mouse Primary hepatocyte assessed as inhibition of cell growth incubated for 72 hrs by MTT assay; format: toxicity, cell-based; settings: primary hepatocytes
Mu-type opioid receptor = Mu-type opioid receptor (Homo sapiens, UniProt P35372); assay: Antagonist activity at OPRM1 (unknown origin) by cAMP assay; format: toxicity; how it was run: as §3
[12] = target: Nuclear receptor coactivator 3 (Homo sapiens) (UniProt Q9Y6Q9); assay: Inhibition of recombinant His-tagged SRC-3 (unknown origin) expressed in baculovirus assessed as reduction in recruitment of SRC-3 in ER complex at 0.15 uM incubated for 30 mins by pull-down based western blotting analysis
How it was run: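 Purified baculovirus-expressed His-SRC-3-flag (0.1 μg) preincubated with compound or vehicle for 30 min on ice. Then 0.1 μg recombinant ERα and His-p300 plus ERE-containing DNA oligo and 1 μM 17β-estradiol added, 1 h on ice. ER complexes immunoprecipitated with anti-ERα antibody; SRC-3 and p300 detected by western blot.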

[13] = Antitumor activity against patient derived MDA-PCa-118b cells xenografted in SCID mouse assessed as reduction in ratio of tumor area to femur area at 10 mg/kg,ip administration measured after 4 weeks by CT imaging analysis; format: functional, Homo sapiens; parameters: scale not given: the % may be the effect or the level left
How it was run: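 AR-PDX 118b cells (1×10^5) injected via intra-femoral artery in male SCID mice (8–9 weeks). After 2 weeks, 10 mg/kg/day ip or vehicle for 4 weeks (n = 9/group). X-ray imaging every two weeks. At the end, femurs CT-scanned (5 per group) with 3D-reconstruction tumor size, and H&E histology used for tumor/femur area ratio.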

[14] = Cmax in CD-1 mouse at 1 mg/kg,iv administration measured upto 48 hrs by LC-MS/MS analysis; format: ADME, organism-based; settings: in vivo; how it was run: as §1
[15] = target: T1, Voltage-gated inwardly rectifying potassium channel KCNH2; assay: Inhibition of hERG transfected in HEK293 cells by patch clamp assay; format: toxicity, cell-based

T1 sequence (Q12809 whole entry): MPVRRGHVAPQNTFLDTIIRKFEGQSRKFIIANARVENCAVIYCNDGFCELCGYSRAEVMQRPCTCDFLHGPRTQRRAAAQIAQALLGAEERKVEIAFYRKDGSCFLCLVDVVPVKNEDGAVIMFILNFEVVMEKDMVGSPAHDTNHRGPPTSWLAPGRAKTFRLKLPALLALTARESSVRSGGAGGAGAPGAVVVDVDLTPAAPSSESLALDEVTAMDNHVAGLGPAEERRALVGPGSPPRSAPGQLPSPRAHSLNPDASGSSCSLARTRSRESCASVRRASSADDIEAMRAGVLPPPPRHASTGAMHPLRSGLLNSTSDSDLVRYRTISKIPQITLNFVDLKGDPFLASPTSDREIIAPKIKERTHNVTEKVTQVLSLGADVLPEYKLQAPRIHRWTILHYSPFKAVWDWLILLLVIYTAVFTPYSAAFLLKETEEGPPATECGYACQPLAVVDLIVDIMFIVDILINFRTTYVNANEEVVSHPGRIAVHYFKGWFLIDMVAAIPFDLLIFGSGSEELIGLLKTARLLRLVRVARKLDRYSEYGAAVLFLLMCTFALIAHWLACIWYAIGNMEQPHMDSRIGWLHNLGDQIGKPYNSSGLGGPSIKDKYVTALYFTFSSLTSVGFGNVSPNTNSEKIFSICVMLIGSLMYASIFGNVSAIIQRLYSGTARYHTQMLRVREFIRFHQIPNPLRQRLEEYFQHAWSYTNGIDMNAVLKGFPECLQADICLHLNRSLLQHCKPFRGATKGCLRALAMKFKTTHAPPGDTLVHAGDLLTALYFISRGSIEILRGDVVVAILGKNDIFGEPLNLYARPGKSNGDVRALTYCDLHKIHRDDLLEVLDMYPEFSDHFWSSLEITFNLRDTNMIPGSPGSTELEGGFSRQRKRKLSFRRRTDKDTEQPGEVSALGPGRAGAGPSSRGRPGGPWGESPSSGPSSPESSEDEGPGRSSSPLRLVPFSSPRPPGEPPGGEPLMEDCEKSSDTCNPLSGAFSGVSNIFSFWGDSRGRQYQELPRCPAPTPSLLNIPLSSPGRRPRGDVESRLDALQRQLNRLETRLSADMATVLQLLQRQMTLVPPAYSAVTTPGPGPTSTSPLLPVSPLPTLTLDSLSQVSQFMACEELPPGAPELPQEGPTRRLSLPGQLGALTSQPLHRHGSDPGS
Prostaglandin G/H synthase 1, sequence (P23219 whole entry): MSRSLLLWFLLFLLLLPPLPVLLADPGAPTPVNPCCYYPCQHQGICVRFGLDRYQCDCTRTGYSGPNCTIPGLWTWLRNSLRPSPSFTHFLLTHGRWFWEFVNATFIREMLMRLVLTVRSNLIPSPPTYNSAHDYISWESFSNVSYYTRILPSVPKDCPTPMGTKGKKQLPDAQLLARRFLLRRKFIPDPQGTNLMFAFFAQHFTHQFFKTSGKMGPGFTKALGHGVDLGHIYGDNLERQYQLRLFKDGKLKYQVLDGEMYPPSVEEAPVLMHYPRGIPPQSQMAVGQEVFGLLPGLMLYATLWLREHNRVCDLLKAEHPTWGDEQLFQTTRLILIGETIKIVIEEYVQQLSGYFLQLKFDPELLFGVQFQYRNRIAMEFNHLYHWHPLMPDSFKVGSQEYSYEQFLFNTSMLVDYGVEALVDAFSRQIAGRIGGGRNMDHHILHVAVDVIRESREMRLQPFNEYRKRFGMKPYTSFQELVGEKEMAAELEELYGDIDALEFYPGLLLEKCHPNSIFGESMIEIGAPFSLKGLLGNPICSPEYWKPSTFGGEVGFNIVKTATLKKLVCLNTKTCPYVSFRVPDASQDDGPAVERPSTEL
Nuclear receptor coactivator 3 (Homo sapiens), sequence (Q9Y6Q9 2-1424 limits assumed): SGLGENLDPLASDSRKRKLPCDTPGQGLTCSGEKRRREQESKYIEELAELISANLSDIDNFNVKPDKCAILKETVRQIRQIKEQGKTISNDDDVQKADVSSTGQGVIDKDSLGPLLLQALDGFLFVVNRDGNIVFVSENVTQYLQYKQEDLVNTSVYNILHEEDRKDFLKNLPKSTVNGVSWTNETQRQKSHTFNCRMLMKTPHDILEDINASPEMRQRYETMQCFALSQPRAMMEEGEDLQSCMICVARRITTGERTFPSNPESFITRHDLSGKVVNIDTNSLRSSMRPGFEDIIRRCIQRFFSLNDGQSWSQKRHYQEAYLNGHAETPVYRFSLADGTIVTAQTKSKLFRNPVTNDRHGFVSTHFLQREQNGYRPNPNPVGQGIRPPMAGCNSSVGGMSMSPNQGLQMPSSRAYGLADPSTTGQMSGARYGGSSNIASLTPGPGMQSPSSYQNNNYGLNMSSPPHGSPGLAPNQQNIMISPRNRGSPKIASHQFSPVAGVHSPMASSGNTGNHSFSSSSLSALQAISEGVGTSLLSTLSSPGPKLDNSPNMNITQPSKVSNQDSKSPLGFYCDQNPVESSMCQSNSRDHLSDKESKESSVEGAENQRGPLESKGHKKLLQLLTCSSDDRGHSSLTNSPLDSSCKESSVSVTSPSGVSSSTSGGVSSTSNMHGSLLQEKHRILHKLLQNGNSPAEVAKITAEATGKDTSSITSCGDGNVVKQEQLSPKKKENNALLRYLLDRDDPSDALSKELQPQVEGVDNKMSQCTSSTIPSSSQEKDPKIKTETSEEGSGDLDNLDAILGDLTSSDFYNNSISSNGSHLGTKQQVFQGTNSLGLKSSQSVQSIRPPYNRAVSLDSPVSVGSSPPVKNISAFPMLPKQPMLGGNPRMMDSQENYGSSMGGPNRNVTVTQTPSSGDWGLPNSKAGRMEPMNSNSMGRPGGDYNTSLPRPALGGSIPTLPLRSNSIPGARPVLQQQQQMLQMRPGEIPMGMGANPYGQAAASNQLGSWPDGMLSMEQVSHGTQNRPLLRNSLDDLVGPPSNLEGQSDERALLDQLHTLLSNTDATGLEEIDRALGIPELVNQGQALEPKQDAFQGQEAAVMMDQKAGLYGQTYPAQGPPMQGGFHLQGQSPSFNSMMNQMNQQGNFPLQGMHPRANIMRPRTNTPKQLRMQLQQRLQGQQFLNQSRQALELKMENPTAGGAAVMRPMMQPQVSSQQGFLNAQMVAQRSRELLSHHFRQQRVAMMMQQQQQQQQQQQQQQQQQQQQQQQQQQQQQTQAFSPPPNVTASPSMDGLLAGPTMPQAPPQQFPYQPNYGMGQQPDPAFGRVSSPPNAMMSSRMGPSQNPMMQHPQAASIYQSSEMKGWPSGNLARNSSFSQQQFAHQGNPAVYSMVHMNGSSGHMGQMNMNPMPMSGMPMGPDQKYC
Mu-type opioid receptor, sequence (P35372 whole entry): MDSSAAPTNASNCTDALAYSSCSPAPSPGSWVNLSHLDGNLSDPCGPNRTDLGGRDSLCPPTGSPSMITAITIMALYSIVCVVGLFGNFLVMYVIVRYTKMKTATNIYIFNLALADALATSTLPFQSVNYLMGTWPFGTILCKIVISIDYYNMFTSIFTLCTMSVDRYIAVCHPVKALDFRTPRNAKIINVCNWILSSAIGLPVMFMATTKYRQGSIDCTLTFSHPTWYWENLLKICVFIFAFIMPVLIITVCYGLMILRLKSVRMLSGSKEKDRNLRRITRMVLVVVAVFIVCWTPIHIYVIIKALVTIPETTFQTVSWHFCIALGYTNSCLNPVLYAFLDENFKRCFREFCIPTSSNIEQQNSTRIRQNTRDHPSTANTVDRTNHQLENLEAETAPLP

AUCt [1]: 737 ng·h/mL
t1/2 [5]: 22.5 h
Tmax [6]: 0.25 h
inhibition [12]: Active
Cmax [14]: 1066 ng/mL
SMILES: C/C(=N\N=c1/[nH]c2cc(F)c(F)cc2n1C)c1ccc(F)cn1
IC50 [2]: 28 nM
IC50 (PANC-1 [3]): 119 nM
IC50 [4]: 2700 nM
Activity (Prostate cancer organoid): Active
inhibition (INH) [7]: Active
Activity (Panc-1-Luc): Active
Activity [8]: 0.22 g
Activity (MDA-MB-468): Active
IC50 (PANC-1 [9]): 29 nM
EC50 (Endothelin-1 receptor): 6400 nM
IC50 [10]: 3100 nM
IC50 at 72 h [11]: > 1000 nM
IC50 (Mu-type opioid receptor): 3100 nM
Activity [13]: >50%
IC50 [15]: 1130 nM
